Screening results: PubChem, several laboratories
IMP-1 inh – inhibitors of Pseudomonas aeruginosa IMP-1 metallo-beta-lactamase; purified IMP-1, nitrocefin hydrolysis, epi-absorbance fluorescence; inhibition, % at 5.6 µM; actives 0.45% (n = 290,000); AID 1556;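 active = inhibition above the mean plus 3 SD of all compounds in the same screening run, cut at about 4.5% in these data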
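System – purified recombinant IMP-1 beta-lactamase · Input – IMP-1 dispensed at 0.2 nM · Timing – 15 min preincubation plus 25 min reaction at 25 °C · Signal – Epi-absorbance fluorescence, 480 nm excitation, 530 nm emission · Measure – percent IMP-1 inhibition derived from blank-referenced optical density · Controls – Enzyme-plus-DMSO low control, enzyme-free DMSO high control · Replication – singlicate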
VIM-2 inhibitor – blocks Pseudomonas aeruginosa VIM-2 metallo-beta-lactamase. inhibition, % at 5.6 µM. AID 1527. purified VIM-2, nitrocefin hydrolysis, epi-absorbance fluorescence. actives 0.89% (n = 290,000);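 active = inhibition above the mean of all tested compounds plus 3 SD, cutoff set per screening run, cut at about 7.5% in these data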;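 also: red hydrolysis product quenches plate fluorescence so inhibitors raise well fluorescence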
Mdm2 MdmX PPI – inhibitors of human Mdm2/MdmX interaction | O15151+Q00987 | SaOS-2 split-luciferase Mdm2/MdmX complementation, luminescence | actives 3% (n = 330,000) | inhibition, % at 8 µM;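 active = inhibition of at least 50% at 8 µM in the primary screen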
Target sequence (O15151 whole entry, looked up): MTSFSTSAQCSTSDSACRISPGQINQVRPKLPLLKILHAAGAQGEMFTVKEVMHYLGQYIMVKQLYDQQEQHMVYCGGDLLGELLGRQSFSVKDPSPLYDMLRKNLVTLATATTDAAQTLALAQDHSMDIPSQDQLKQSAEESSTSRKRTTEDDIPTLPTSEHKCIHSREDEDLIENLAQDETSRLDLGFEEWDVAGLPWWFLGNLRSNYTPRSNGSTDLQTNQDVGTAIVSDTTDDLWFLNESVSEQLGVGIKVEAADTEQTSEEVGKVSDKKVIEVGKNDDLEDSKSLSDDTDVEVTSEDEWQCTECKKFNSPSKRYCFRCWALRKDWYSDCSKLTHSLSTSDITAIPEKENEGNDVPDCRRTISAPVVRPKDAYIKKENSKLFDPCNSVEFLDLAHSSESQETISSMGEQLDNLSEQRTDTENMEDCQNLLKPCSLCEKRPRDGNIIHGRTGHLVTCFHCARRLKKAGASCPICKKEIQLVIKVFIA
Target sequence (Q00987 whole entry, looked up): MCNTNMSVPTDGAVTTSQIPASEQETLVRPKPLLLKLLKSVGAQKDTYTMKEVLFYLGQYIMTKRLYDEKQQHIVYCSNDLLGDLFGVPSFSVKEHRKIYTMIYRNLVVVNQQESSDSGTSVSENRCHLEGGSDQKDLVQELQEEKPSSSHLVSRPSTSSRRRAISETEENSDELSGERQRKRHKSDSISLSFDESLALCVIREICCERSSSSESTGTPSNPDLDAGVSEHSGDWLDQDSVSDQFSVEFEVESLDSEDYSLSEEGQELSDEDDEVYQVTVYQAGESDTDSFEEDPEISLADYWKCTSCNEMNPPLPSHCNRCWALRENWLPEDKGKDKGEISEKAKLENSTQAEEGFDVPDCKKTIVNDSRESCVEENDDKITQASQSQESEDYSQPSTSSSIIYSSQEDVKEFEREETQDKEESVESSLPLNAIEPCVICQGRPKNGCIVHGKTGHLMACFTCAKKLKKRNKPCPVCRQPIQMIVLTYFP
aSyn UTR inh – MLPCN primary screen, SNCA 5' untranslated region | alpha-synuclein 5'UTR reporter, inhibitor activity | inhibition, % (tested at 7.5 µM) | actives 0.82% (n = 300,000); in the data active = inhibition above about 60%; inconclusive = no clear call, values can overlap the other calls;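 also: H4 neuroglioblastoma cells stably carrying SNCA 5'UTR luciferase fusion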
697 NFkB inh – lowers PMA/ionomycin-induced NF-kB signal in 697 B cells; 697 B-cell NF-kB luciferase reporter, 16 h; inhibition, % at 4 µM; actives 0.33% (n = 330,000); in the data active = inhibition above about 35%
Jurkat NFkB inh – inhibitors of the PMA/ionomycin-induced NF-kB reporter in Jurkat cells; PMA/ionomycin-induced NF-kB luciferase reporter, luminescence; inhibition, % at 4 µM; actives 0.53% (n = 330,000); in the data active = inhibition above about 50%
Mdm2 MdmX conf – human Mdm2/MdmX binding inhibition, confirmed. inhibition, % at 8 µM. shares compounds with Mdm2 MdmX PPI. luminescent assay. actives 55% (n = 10,000). AID 489028; in the data active = inhibition above about 40%
Full FLuc ctr – inhibits full-length luciferase, flagging false Mdm2/MdmX hits; shares compounds with Mdm2 MdmX PPI; SaOS-2 full-length luciferase counterscreen, luminescence; inhibition, % at 8 µM; actives 77% (n = 6,200);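 active = mean inhibition at 8 µM reaching about 37%, which flags the compound as non-specific, limit read from the data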;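 also: p53-null SaOS-2 cells with luciferase driven by a doxycycline-inducible promoter; compound on cells about two nights before reading with doxycycline added after day one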
Of the large screens only hits and unclear results are named; the others gave an inactive call (follow-up assays come after a bar, where shown). Compounds with a hit are over-represented: about 4.7% of the library has one in this group of screens.

C#CC[N+](C)(C)CCCCCCCCC	Mdm2 MdmX PPI 51, aSyn UTR inh 65 | Mdm2 MdmX conf 49 | Full FLuc ctr 74
Cc1ccc(C(=O)NC(C#N)=C(Cl)Cl)cc1	Mdm2 MdmX PPI 100.3 | Mdm2 MdmX conf 99.3 | Full FLuc ctr 53.1
c1ccc(N2CCN(c3nc(NCc4ccco4)c4ccccc4n3)CC2)cc1	none
Nc1ccc(C(=O)OCCCc2nc3cc4ccccc4cc3[nH]2)cc1	Mdm2 MdmX PPI 65.0 | Mdm2 MdmX conf inactive | Full FLuc ctr 93.7
Cc1ccc(SCC(=O)NCCC2=CCCCC2)cc1	none
Cc1cc(Oc2ncccc2[N+](=O)[O-])c2cc(Cl)ccc2n1	Mdm2 MdmX PPI 56 | Mdm2 MdmX conf inactive
CCn1c(=O)c(CCC(=O)N2CCN(c3ccccn3)CC2)c(C)c2c(C)nn(-c3cccc(C)c3)c21	Mdm2 MdmX PPI 53 | Mdm2 MdmX conf inactive
CCN(CC)C(=O)c1nc[nH]c1C(=O)N1CCc2ccccc2C1	none (no result: IMP-1 inh, VIM-2 inhibitor, aSyn UTR inh)
CC(=O)n1cc(C2C(=O)CCCC2=O)c2ccccc21	none
O=S(=O)(c1ccc(F)cc1)N1CCN(CC2CC3C=CC2C3)CC1 (configuration not stated)	none
NC(=O)CC(NC(=O)Cc1ccc(Br)cc1)c1ccc(NCc2cc(F)ccc2F)c([N+](=O)[O-])c1 (configuration not stated)	Mdm2 MdmX PPI 55 (no result: IMP-1 inh, VIM-2 inhibitor) | Mdm2 MdmX conf inactive
COc1cccc(-c2sc3ccccc3c2-c2ccc(OCCN3CCCCC3)cc2)c1	Mdm2 MdmX PPI 95 (no result: IMP-1 inh, VIM-2 inhibitor, aSyn UTR inh) | Mdm2 MdmX conf inactive
COc1cc2c(cc1NC(=O)c1ccc(C)c([N+](=O)[O-])c1)oc1ccccc12	none
CCCCc1cc(=O)oc2cc(C)cc(OC(C)C(=O)NCc3ccncc3)c12 (configuration not stated)	none
CCC(C)Sc1cccc(-c2nc3ccc(Cl)cn3c2NCc2ccccc2)c1 (configuration not stated)	Mdm2 MdmX PPI 66 (no result: IMP-1 inh, VIM-2 inhibitor) | Mdm2 MdmX conf inactive
NC(=O)CC(NC(=O)Cc1ccc(Br)cc1)c1ccc(NC2CCN(Cc3ccccc3)CC2)c([N+](=O)[O-])c1 (configuration not stated)	none
O=C(Cc1ccc(-n2cccc2)cc1)NCc1cccs1	Mdm2 MdmX PPI 55 | Mdm2 MdmX conf 47 | Full FLuc ctr 67
CCCCN(CC)CCNC(=O)c1cc2c(-c3ccc(Cl)cc3)nn(C)c2s1	Mdm2 MdmX PPI 57.7, aSyn UTR inh 78.9 | Mdm2 MdmX conf inactive | Full FLuc ctr inactive
CC(=O)Nc1sc(C)c(C)c1C(=O)OCC(=O)N(CC(C)C)c1c(N)n(Cc2ccccc2)c(=O)[nH]c1=O	Mdm2 MdmX PPI 100, aSyn UTR inh 77 (no result: IMP-1 inh, VIM-2 inhibitor) | Mdm2 MdmX conf inactive
Cc1ccc(-c2nc3ncccc3o2)cc1NC(=O)c1sc2ccccc2c1Cl	Mdm2 MdmX PPI 83 | Mdm2 MdmX conf inactive
CN(C(=O)CN1C(=O)c2cccc(N)c2C1=O)C1CCCCC1	none (no result: IMP-1 inh, VIM-2 inhibitor, aSyn UTR inh)
CCOC(=O)C(/C=N/c1cc(C)nn1-c1ccccc1)=C(\C)O	none
COC(=O)/C(=C\Nc1ccc(OC)cc1)NC(=O)c1ccc(Cl)cc1Cl	none
COc1ccc(NC(=O)c2ccc(NC(=O)CN3CCC(C(N)=O)CC3)cc2)cc1	none (no result: IMP-1 inh, VIM-2 inhibitor, aSyn UTR inh)
COc1ccc2c(=O)c(-c3ccc4c(c3)OCO4)coc2c1	none
Cc1ccc(Cn2ccc(NC(=O)c3cc(-c4cccc(Cl)c4)on3)n2)cc1	Mdm2 MdmX PPI 55 | Mdm2 MdmX conf inactive
CN1CCN(CCCNC(=O)c2ccc3c(Cl)c4c(nc3c2)CCCC4)CC1	VIM-2 inhibitor 9.4, Mdm2 MdmX PPI 76 | Mdm2 MdmX conf 42 | Full FLuc ctr 58
CC(=O)c1ccc(NC(=O)c2ccc(NC(=O)c3ccco3)cc2)cc1	IMP-1 inh 19, Mdm2 MdmX PPI 71 | Mdm2 MdmX conf inactive
COc1cc2c(cc1NC(=O)c1cccc([N+](=O)[O-])c1)oc1ccccc12	Mdm2 MdmX PPI 71, aSyn UTR inh 81 | Mdm2 MdmX conf inactive
COc1ccc(CNC(=O)C(c2ccc(C)cc2)N(Cc2cccs2)C(=O)c2ccc3c(c2)OCCO3)cc1 (configuration not stated)	Mdm2 MdmX PPI 75.1 | Mdm2 MdmX conf 75.1 | Full FLuc ctr 60.3
Cc1ccc(C(=O)NC(=S)Nc2cc(C(F)(F)F)ccc2Cl)cc1	Mdm2 MdmX PPI 55.1 | Mdm2 MdmX conf inactive
CN1CCN(C(=O)c2ccccc2NC(=O)c2sc3ccccc3c2Cl)CC1	none
C=CC[C@@H](CC(=O)N[C@@H](CO)Cc1ccccc1)C(=O)N[C@@H](COC(=O)[C@@H](CC=C)Cc1ccc(F)cc1)Cc1c[nH]c2ccccc12	none (no result: IMP-1 inh, VIM-2 inhibitor, aSyn UTR inh)
CCCC1Oc2ccccc2C(=O)N(CC(=O)c2ccc3c(c2)OCCO3)C1=O (configuration not stated)	none
CCOc1ccc(-n2c(SCC(=O)Nc3ccc(Br)cc3)nc3n[nH]c(C)c3c2=N)cc1	Mdm2 MdmX PPI 53, aSyn UTR inh 82 | Mdm2 MdmX conf 41 | Full FLuc ctr 67
Cc1ccc(S(=O)(=O)Nc2ccccc2CNC2CCCCC2)cc1	none
Nc1ccc2nn(-c3cccc4ccccc34)nc2c1	Mdm2 MdmX PPI 52.8 | Mdm2 MdmX conf inactive
CCn1c2ccccc2c2nnc(SCc3ccccc3)nc21	none
CCCN(CCC)CCNC(=O)c1cc2c(-c3ccc(Cl)cc3)nn(C)c2s1	none
COc1ccccc1-c1cc(-c2ccc(O)cc2)nc(N)c1C#N	none
COc1ccc2cc(C(=O)/C=C/c3cc(OC)c(OC)c(OC)c3)ccc2c1	Mdm2 MdmX PPI 75 | Mdm2 MdmX conf 54 | Full FLuc ctr 78
COc1cc(CNC2CCCC2)cc(Cl)c1OCc1ccccc1Cl	Mdm2 MdmX PPI 52 | Mdm2 MdmX conf inactive
Cc1ccc2sc(NNC(=O)c3cc(-c4cccs4)nc4ccccc34)nc2c1C	none (no result: Mdm2 MdmX PPI, 697 NFkB inh, Jurkat NFkB inh)
CC1=CC(=Nc2c(C)n(C)n(-c3ccccc3)c2=O)C=C(C)C1=O	Mdm2 MdmX PPI 77 | Mdm2 MdmX conf inactive
Cc1ccc(S(=O)(=O)N(C)C)cc1NC(=O)c1cccnc1Oc1ccccc1	none
Cc1cccc(NC(=O)CSCC(=O)N2CCN(Cc3ccc4c(c3)OCO4)CC2)c1	none (no result: IMP-1 inh, VIM-2 inhibitor)
CCOC(=O)C1CCN(C(=O)COC(=O)c2ccc(=O)n(Cc3ccccc3)n2)CC1	none (no result: IMP-1 inh, VIM-2 inhibitor)
